Data reported in ChEMBL document CHEMBL3352771, “3-Cyano-3-aza-β-amino Acid Derivatives as Inhibitors of Human Cysteine Cathepsins” (ACS Med Chem Lett, 2014).

What was measured:
[1] = biological target: T1, Cathepsin S (Homo sapiens, UniProt P25774); test: Inhibition of human cathepsin S assessed as second order rate constant using Z-Phe-Arg-AMC fluorogenic substrate incubated for 60 mins
Target sequence in this assay (P25774 115-331 limits assumed): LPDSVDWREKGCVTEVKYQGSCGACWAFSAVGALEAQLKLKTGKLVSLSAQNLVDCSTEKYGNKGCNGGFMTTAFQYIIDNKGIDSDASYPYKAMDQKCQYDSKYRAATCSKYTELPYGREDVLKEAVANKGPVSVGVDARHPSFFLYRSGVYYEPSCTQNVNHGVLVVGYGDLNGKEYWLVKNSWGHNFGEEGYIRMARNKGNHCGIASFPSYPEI

[2] = biological target: Cathepsin K (Homo sapiens) (UniProt P43235); test: Inhibition of human cathepsin K assessed as second order rate constant using Z-Leu-Arg-AMC fluorogenic substrate incubated for 60 mins
Cathepsin K (Homo sapiens), sequence (P43235 whole entry, looked up): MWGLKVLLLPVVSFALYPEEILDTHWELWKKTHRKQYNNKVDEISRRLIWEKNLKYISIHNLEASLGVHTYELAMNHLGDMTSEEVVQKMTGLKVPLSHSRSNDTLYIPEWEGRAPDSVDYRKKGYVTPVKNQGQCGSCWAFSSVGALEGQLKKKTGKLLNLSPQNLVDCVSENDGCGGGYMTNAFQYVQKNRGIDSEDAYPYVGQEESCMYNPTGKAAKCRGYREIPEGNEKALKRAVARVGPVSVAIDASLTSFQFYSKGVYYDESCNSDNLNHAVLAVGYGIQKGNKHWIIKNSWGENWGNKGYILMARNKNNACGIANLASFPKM

[3] = biological target: T1, Cathepsin S; test: Inhibition of human cathepsin S using Z-Phe-Arg-AMC fluorogenic substrate fluorogenic substrate incubated for 60 mins
In short: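 Z-Phe-Arg-AMC substrate at 40 μM final (0.74 × Km), monitored over 60 min. Duplicate runs at five inhibitor concentrations. Steady-state rates fitted by nonlinear regression, v_s = v0/(1+[I]/IC50). Ki converted using IC50/(1+[S]/Km).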
Target sequence in this assay (P25774 whole entry): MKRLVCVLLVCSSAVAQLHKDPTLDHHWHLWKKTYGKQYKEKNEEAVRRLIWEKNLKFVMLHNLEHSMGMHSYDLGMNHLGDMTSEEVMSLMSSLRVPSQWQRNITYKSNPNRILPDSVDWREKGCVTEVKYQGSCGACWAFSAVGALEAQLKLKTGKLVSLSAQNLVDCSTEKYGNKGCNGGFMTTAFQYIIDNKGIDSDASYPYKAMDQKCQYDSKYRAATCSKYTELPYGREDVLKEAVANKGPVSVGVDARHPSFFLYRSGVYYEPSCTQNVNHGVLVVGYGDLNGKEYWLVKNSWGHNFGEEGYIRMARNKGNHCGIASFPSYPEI

[4] = biological target: Procathepsin L (Homo sapiens, UniProt P07711); test: Inhibition of human cathepsin L using Z-Phe-Arg-pNA chromogenic substrate fluorogenic substrate incubated for 30 mins
Procathepsin L, sequence (P07711 whole entry): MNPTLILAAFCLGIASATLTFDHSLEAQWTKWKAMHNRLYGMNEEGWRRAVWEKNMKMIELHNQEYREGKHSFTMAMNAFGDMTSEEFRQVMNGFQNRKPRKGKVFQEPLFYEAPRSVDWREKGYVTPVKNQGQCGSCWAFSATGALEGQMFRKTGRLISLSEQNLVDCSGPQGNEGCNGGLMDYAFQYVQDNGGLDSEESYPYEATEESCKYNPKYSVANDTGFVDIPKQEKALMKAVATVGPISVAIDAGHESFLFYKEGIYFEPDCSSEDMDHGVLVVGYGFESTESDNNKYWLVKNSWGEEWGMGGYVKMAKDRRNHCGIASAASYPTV
In short: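 Duplicate measurements at five inhibitor concentrations. IC50 from nonlinear regression of steady-state rates, v_s = v0/(1+[I]/IC50). Ki obtained as IC50/(1+[S]/Km).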

[5] = biological target: Cathepsin B (Homo sapiens, UniProt P07858); test: Inhibition of human cathepsin B using Z-Arg-Arg-pNA chromogenic substrate fluorogenic substrate incubated for 30 mins
In short: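 Chromogenic readout with Z-Arg-Arg-pNA at 500 μM final (0.45 × Km), followed over 30 min. Duplicate runs at five inhibitor concentrations. IC50 obtained by nonlinear regression of steady-state rates, v_s = v0/(1+[I]/IC50). Ki derived as IC50/(1+[S]/Km).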

[6] = biological target: T1, Cathepsin S; test: Inhibition of human cathepsin S assessed half life for enzyme-inhibitor complex using Z-Phe-Arg-AMC fluorogenic substrate fluorogenic substrate incubated for 60 mins
In short: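 Complex half-lives calculated from koff values for cathepsin K and cathepsin S. Progress curves used fluorescence emission at 440 nm with excitation at 360 nm. First-order rate constants kobs plotted against inhibitor concentration.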
Target sequence in this assay (P25774 115-331 limits assumed): as the sequence (P25774 115-331 limits assumed) above

Row | SMILES | K [1] [×10³ /M/s] | K [2] [×10³ /M/s] | Ki [3] [nM] | Ki [4] [nM] | Ki [5] [nM] | T1/2 [6] [min]
1 | CC(C)(C)OC(=O)NN(C#N)CC(=O)N1CCOCC1 | 757 | 19000 | 0.777 | 573 | 3.56 | 10
2 | CN(C(=O)OC(C)(C)C)N(C#N)CC(=O)N1CCOCC1 | 0.461 | 4.05 | 793 | 1690 | 194 | –
3 | CCCN1CCN(c2ccc(C(=O)NC3(C(=O)NCC#N)CCCCC3)cc2)CC1 [BALICATIB] | – | – | 30100 | 3260 | 3800 | –

More lines, now with the values ahead:

Row | K [1] [×10³ /M/s] | K [2] [×10³ /M/s] | Ki [3] [nM] | Ki [4] [nM] | Ki [5] [nM] | T1/2 [6] [min] | SMILES
4 | 2580 | 52900 | 0.13 | 185 | 0.406 | – | CC(C)(C)OC(=O)NN(C#N)CC(=O)N(Cc1ccccc1)Cc1ccccc1
5 | 1590 | 28900 | 0.176 | 228 | 0.459 | – | CN(Cc1ccccc1)C(=O)CN(C#N)NC(=O)OC(C)(C)C
